Data taken from PubChem BioAssay.
Results filed as inconclusive are left out.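 Rule for the calls, unless noted: active = cell viability at or below a set limit in both duplicate runs, the limit being the all-compound median minus 4 SD (cut at about 23% in these data, passing the limit was not always enough); inconclusive = no clear call, values can overlap the other calls; inactive = the rest.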

What was measured:
[1] = S. cerevisiae growth inhibition in permissive medium (OD615), pilot counter-assay for S. cerevisiae lifespan shortening project, permissive growth control (AID 705;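 active = growth inhibition above 25% in both replicates, a cutoff set 3 SD above the mean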); conditions: OD615, 24 h, at 10 µM, stronger effect = higher value
Outline: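 System: Engineered DeaD yeast | Buffer or medium: SC raffinose/galactose permissive medium | Incubation: Cells pre-grown 4 h, then 24 h compound exposure, 30 °C humidified | Measured by: Absorbance (optical density) at 615 nm | Read-out: Reduction in yeast growth (OD615)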

[2] = S. cerevisiae growth inhibition in restrictive medium, OD615, pilot screen, restrictive growth control, yeast lifespan reduction project (AID 706;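 active = growth inhibition above a set limit, 3 SD over mean compound inhibition, in both replicates, cut at about 43% in these data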;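 note: modified DeaD lifespan yeast strain shifted to restrictive glucose medium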); conditions: OD615, 48 h, at 10 µM, stronger effect = higher value
Outline: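 Material: modified S. cerevisiae; Medium: glucose-based CSMM-D restrictive medium; Compound dosing: one concentration, 10 µM final, 0.25% DMSO; Incubation: 48 h compound exposure at 30 °C; Measured by: OD615.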

[3] = doxorubicin toxicity protection in MRP-1 cells – H69AR cells, CellTiter-Glo, duplicate, MRP-1 activator project, pilot screen (AID 807;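 active = viability increase at or above a cutoff of the median across tested compounds plus 3 SD, cut at about 8.5% in these data, passing the limit was not always enough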;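 note: compound pretreatment 18-22 h then 72 h combined with doxorubicin; 0% = doxorubicin alone and 100% = vehicle without doxorubicin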); conditions: H69AR viability with doxorubicin, CellTiter-Glo luminescence; at 10 µM; stronger effect = higher value
[4] = viability of HCT116 without oncogenic beta-catenin – human colon tumor cells, pilot screen (AID 823); conditions: HCT116 beta-catenin knockout viability, CellTiter-Glo, 60 h; at 10 µM; stronger effect = lower value;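 note: 0% = wells killed by 20 µM Hyamine and 100% = untreated DMSO cell wells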
[5] = viability of PTEN-null HCT116 cells – cell-based, HCT116 clonal line, CellTiter-Glo, pilot screen (AID 824;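 active = viability at or below 27.92% in each of two runs, the all-compound median minus 4 SD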;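 note: 0% = 20 µM Hyamine control and 100% = vehicle cell control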); conditions: HCT116 PTEN-deleted viability, 60 h, at 10 µM, stronger effect = lower value
[6] = RAM pathway blockade in budding yeast – dse1pr::URA3 reporter, 5-FOA selection, pilot screen (AID 869;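 active = inhibition over a set limit, the all-compound mean plus 3 SD, in both replicate runs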;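 note: 0% = DMSO wells with no growth and 100% = 10 µM 1-NA-PP1 with full growth; RAM network block rescues cells from 5-FOA so hits raise OD615 growth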); conditions: S. cerevisiae dse1pr::URA3 5-FOA growth, OD615, 2 d; at 10 µM; stronger effect = higher value; strain carries analog-sensitive mutant Cbk1 kinase
[7] = RAM signaling pathway blockade in yeast – S. cerevisiae, Pdr1DBD-CYC8 efflux-inhibited sensitized strain, primary screen (AID 1298;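 active = RAM network inhibition above 8.4% in each of two replicates, 3 SD over the compound average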;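 note: 0% = DMSO untreated cells without growth and 100% = 10 µM 1-NA-PP1 full growth; higher means more yeast growth rescued from 5-FOA killing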); conditions: S. cerevisiae cbk1-as DSE1-URA3 strain, 5-FOA growth OD615, 2 d; at 50 µM; stronger effect = higher value

Cc1cc(N2C(=O)C3C4c5ccccc5C(c5ccccc54)C3C2=O)no1 (stereo not given)
inactive: growth inhibition [1] -9.23% | growth inhibition [2] -12.7% | viability increase [3] -2.14% | viability [4] 80.2% | viability [5] 90.7% | inhibition [6] 0.02% | RAM network inhibition [7] 5.19%

COC(=O)C1C(=O)c2c([nH]c(C(=O)OC3CCCCCC3)c2C)CC1C (stereo not given)
inactive: growth inhibition [1] 1.09% | growth inhibition [2] 2.59% | viability increase [3] -2.6% | viability [4] 102% | viability [5] 91.1% | inhibition [6] 1.3% | RAM network inhibition [7] 3.01%

CCCCSCc1[nH]c(=O)[nH]c1C(=O)CCCCC(=O)OCC
inactive: growth inhibition [1] -12.8% | growth inhibition [2] -1.29% | viability increase [3] -3.65% | viability [4] 99.4% | viability [5] 100% | inhibition [6] 0.975% | RAM network inhibition [7] 2.54%

Cc1ccc(-c2nc(C#N)c(N3CCCCC3)o2)cc1
inactive: growth inhibition [1] -4.44% | growth inhibition [2] -6.95% | viability increase [3] -1.61% | viability [4] 98% | viability [5] 78.1% | inhibition [6] 1.51% | RAM network inhibition [7] 3.37%

COC(=O)c1c(C)nn(-c2ccccc2)c1N
inactive: growth inhibition [1] -12.5% | growth inhibition [2] -19.5% | viability increase [3] -1.39% | viability [4] 108% | viability [5] 98.5% | inhibition [6] 1.2% | RAM network inhibition [7] -0.37%

Fc1ccccc1N1CCN(C2CCN(Cc3c[nH]c4ccccc34)CC2)CC1
inactive: growth inhibition [1] -1.12% | growth inhibition [2] 2.13% | viability increase [3] -6.63% | viability [4] 47.1% | viability [5] 58.8% | inhibition [6] 1.08% | RAM network inhibition [7] 0.22%

Cc1ccccc1-c1c(C)oc2cc(O)ccc2c1=O
inactive: growth inhibition [1] 1.68% | growth inhibition [2] -0.005% | viability increase [3] -4.28% | viability [4] 96.8% | viability [5] 92.2% | inhibition [6] 2.21% | RAM network inhibition [7] 2.67%

Cn1c(C(=O)N2CCN(c3ccc(F)cc3)CC2)cc2c(=O)n(C)c3ccccc3c21
inactive: growth inhibition [1] -6.62% | growth inhibition [2] -10.8% | viability increase [3] -2.2% | viability [4] 95.1% | viability [5] 85% | inhibition [6] 1.64% | RAM network inhibition [7] 1.39%

COc1ccc(N(CC(=O)N2CCc3ccccc3C2)S(=O)(=O)c2c(C)[nH]c(=O)[nH]c2=O)cc1
inactive: growth inhibition [1] -5.04% | growth inhibition [2] -13% | viability increase [3] -1.83% | viability [4] 110% | viability [5] 99.5% | inhibition [6] 2.77% | RAM network inhibition [7] 3.41%

COc1ccc(OCC(=O)N2CCN(C(=O)c3ccccc3)CC2)cc1
inactive: growth inhibition [1] -15.8% | growth inhibition [2] -9.8% | viability increase [3] 1.19% | viability [4] 91.1% | viability [5] 87.2% | inhibition [6] 1.66% | RAM network inhibition [7] 0.47%

CCOc1ccc(N(CC(=O)NCc2cccs2)S(=O)(=O)c2c(C)noc2C)cc1
inactive: growth inhibition [1] -17.4% | growth inhibition [2] -7.87% | viability increase [3] -2.25% | viability [4] 95.1% | viability [5] 94.7% | inhibition [6] 1.49% | RAM network inhibition [7] 6.62%

O=C(Cn1nc(Cc2cccnc2)c2ccccc2c1=O)NCCCN1CCCC1=O
inactive: growth inhibition [1] 3.02% | growth inhibition [2] -5.47% | viability increase [3] -0.8% | viability [4] 103% | viability [5] 97.3% | inhibition [6] 0.75% | RAM network inhibition [7] 0.25%

CCOc1ccc(NC(=O)c2cnc3scc(C)n3c2=O)cc1
inactive: growth inhibition [1] -17.7% | growth inhibition [2] 3.42% | viability increase [3] -1.16% | viability [4] 101% | viability [5] 98.9% | inhibition [6] 2.76% | RAM network inhibition [7] 8.45%

CC(C)CCNC(=O)Cn1c(=O)oc2cc(S(=O)(=O)N3CCc4ccccc43)ccc21
inactive: growth inhibition [1] -6.32% | growth inhibition [2] -5.12% | viability increase [3] -5.87% | viability [4] 71.8% | viability [5] 62.5% | inhibition [6] 1.15% | RAM network inhibition [7] 1.07%

COc1ccc(C)cc1NC(=O)C1CCCN(S(=O)(=O)c2c(C)noc2/C=C/N(C)C)C1 (stereo not given)
inactive: growth inhibition [1] -4.98% | growth inhibition [2] 3.38% | viability increase [3] -0.74% | viability [4] 102% | viability [5] 100% | inhibition [6] -0.18% | RAM network inhibition [7] 4.58%

Cc1ccc(NC(=O)CNS(=O)(=O)c2cccs2)cc1F
inactive: growth inhibition [1] -5.56% | growth inhibition [2] -17.9% | viability increase [3] 1.44% | viability [4] 100% | viability [5] 97.7% | inhibition [6] 0.01% | RAM network inhibition [7] -0.53%

O=c1c2c3c(sc2nc2n1CCCCC2)CCCCC3
inactive: growth inhibition [1] -11.5% | growth inhibition [2] -20.9% | viability increase [3] 0.17% | viability [4] 91.3% | viability [5] 91.7% | inhibition [6] 1.92% | RAM network inhibition [7] 6.27%

CCOc1ccc(Cc2nnc(SCC(=O)c3ccc(OC)cc3)o2)cc1
inactive: growth inhibition [1] 1.71% | growth inhibition [2] 25.5% | viability increase [3] 0.28% | viability [4] 54.3% | viability [5] 70.3% | inhibition [6] 1.66% | RAM network inhibition [7] 11.3%

CCOC(=O)N1CCC(N2CC34C=CC(O3)C(C(=O)Nc3ccc(F)cc3)C4C2=O)CC1 (stereo not given)
inactive: growth inhibition [1] -4.45% | growth inhibition [2] -3.7% | viability increase [3] 1.43% | viability [4] 105% | viability [5] 101% | inhibition [6] 0.885% | RAM network inhibition [7] 6.68%

CCCn1c(N2CCN(Cc3cccc(C)c3)CC2)nc2c1c(=O)[nH]c(=O)n2C
inactive: growth inhibition [1] 5.6% | growth inhibition [2] 2.15% | viability increase [3] -5.06% | viability [4] 89.3% | viability [5] 82.8% | inhibition [6] 1.34% | RAM network inhibition [7] 2.5%

COc1ccc(NC(=O)NCCN2CCN(c3cccc(Cl)c3)CC2)cc1
inactive: growth inhibition [1] 1.49% | growth inhibition [2] -5.71% | viability increase [3] -1.77% | viability [4] 76.9% | viability [5] 71.9% | inhibition [6] 0.88% | RAM network inhibition [7] 3.82%

CC1CCCN(Cc2nc3c(c(=O)n(C)c(=O)n3C)n2CC(=O)c2ccccc2)C1 (stereo not given)
inactive: growth inhibition [1] -8.04% | growth inhibition [2] -16.3% | viability increase [3] -4.65% | viability [4] 78.2% | viability [5] 81.2% | inhibition [6] -0.325% | RAM network inhibition [7] 4.05%

Cc1cc(N2CCCC2)n2nc(C)nc2n1
inactive: growth inhibition [1] -10.1% | growth inhibition [2] -17.2% | viability increase [3] -0.52% | viability [4] 102% | viability [5] 101% | inhibition [6] 1.88% | RAM network inhibition [7] 1.98%

Cc1oc(-c2cccc(Cl)c2)nc1CN1CCC(C(=O)NCCCN2CCCC2=O)CC1
inactive: growth inhibition [1] -1.65% | growth inhibition [2] -10.2% | viability increase [3] -3.95% | viability [4] 85.8% | viability [5] 93.5% | inhibition [6] 0.59% | RAM network inhibition [7] 2.35%

CC(C)N(Cc1nc2ccccc2[nH]1)C(C)C
inactive: growth inhibition [1] 2.5% | growth inhibition [2] 4.54% | viability increase [3] -0.49% | viability [4] 94.1% | viability [5] 91.9% | inhibition [6] 1.25% | RAM network inhibition [7] 0.22%

O=C(CC1NC(=O)NC1=O)NC1(C(=O)NC2CCCCC2)CCCCC1 (stereo not given)
inactive: growth inhibition [1] -9.09% | growth inhibition [2] 5.08% | viability increase [3] 0.88% | viability [4] 99.3% | viability [5] 102% | inhibition [6] 1.18% | RAM network inhibition [7] -0.62%

COCCOC(=O)C1=C(C)NC2=C(C(=O)CCC2)C1c1cc2c(cc1Br)OCO2 (stereo not given)
inactive: growth inhibition [1] -18.1% | growth inhibition [2] -17% | viability increase [3] -0.03% | viability [4] 92.4% | viability [5] 102% | inhibition [6] 1.16% | RAM network inhibition [7] 5.69%

COc1ccccc1-n1c(=O)[nH]c2c(C(N)=O)nc(C3CCCCC3)nc21
inactive: growth inhibition [1] -7.19% | growth inhibition [2] -5.21% | viability increase [3] -3.33% | viability [4] 94.7% | viability [5] 77.5% | inhibition [6] 1.55% | RAM network inhibition [7] 2.69%

O=C(Nc1nc(-c2ccco2)c(-c2ccco2)s1)C1CC(=O)N(c2ccc3c(c2)OCCO3)C1 (stereo not given)
inactive: growth inhibition [1] -14.8% | growth inhibition [2] -20.3% | viability increase [3] -3.72% | viability [4] 76.5% | viability [5] 78.8% | inhibition [6] 2.66% | RAM network inhibition [7] 4.02%

Cn1c(=NC(=O)C2CC2)sc2cc(F)cc(F)c21
inactive: growth inhibition [1] -0.79% | growth inhibition [2] 8.89% | viability increase [3] -4.58% | viability [4] 91.3% | viability [5] 92.6% | inhibition [6] 1.81% | RAM network inhibition [7] 7.52%

CSc1ccc(C2NC(=O)c3c(sc4c3CCN(C)C4)N2)cc1 (stereo not given)
inactive: growth inhibition [1] -13.2% | growth inhibition [2] -0.305% | viability increase [3] -2.7% | viability [4] 78.2% | viability [5] 92.5% | inhibition [6] -0.285% | RAM network inhibition [7] 4.99%

CCCc1nc(N)c(C#N)c(-c2cccnc2)c1CC
inactive: growth inhibition [1] -6.48% | growth inhibition [2] -4.83% | viability increase [3] -4.91% | viability [4] 90.8% | viability [5] 84.7% | inhibition [6] 0.805% | RAM network inhibition [7] 3.69%

NC(=O)C1(N2CCCCC2)CCN(C(=O)c2ccccc2)CC1
inactive: growth inhibition [1] -4.24% | growth inhibition [2] -19.4% | viability increase [3] -1.09% | viability [4] 103% | viability [5] 90.4% | inhibition [6] 0.21% | RAM network inhibition [7] 5.36%

O=C(c1ccc(CS(=O)(=O)c2ccc(Br)cc2)o1)N1CCN(C2CCCCC2)CC1
inactive: growth inhibition [1] 0.435% | growth inhibition [2] 9.43% | viability increase [3] -3.78% | viability [4] 112% | viability [5] 95.8% | inhibition [6] 1.93% | RAM network inhibition [7] 0.46%

Cc1cc2cc(CNC(=O)c3ccco3)ccc2n1C
inactive: growth inhibition [1] -7.55% | growth inhibition [2] -15.6% | viability increase [3] -4.26% | viability [4] 106% | viability [5] 94.4% | inhibition [6] 1.89% | RAM network inhibition [7] 6.42%
